Legend:
Glucocorticoid receptor [1] = target: T1, Glucocorticoid receptor (Homo sapiens, UniProt P04150); assay: Transactivation activity at glucocorticoid receptor in human 13D3/Huh7 cells assessed as induction of tyrosine aminotransferase activity after 24 hrs; format: cell-based, Huh-7
T1 sequence (P04150 whole entry): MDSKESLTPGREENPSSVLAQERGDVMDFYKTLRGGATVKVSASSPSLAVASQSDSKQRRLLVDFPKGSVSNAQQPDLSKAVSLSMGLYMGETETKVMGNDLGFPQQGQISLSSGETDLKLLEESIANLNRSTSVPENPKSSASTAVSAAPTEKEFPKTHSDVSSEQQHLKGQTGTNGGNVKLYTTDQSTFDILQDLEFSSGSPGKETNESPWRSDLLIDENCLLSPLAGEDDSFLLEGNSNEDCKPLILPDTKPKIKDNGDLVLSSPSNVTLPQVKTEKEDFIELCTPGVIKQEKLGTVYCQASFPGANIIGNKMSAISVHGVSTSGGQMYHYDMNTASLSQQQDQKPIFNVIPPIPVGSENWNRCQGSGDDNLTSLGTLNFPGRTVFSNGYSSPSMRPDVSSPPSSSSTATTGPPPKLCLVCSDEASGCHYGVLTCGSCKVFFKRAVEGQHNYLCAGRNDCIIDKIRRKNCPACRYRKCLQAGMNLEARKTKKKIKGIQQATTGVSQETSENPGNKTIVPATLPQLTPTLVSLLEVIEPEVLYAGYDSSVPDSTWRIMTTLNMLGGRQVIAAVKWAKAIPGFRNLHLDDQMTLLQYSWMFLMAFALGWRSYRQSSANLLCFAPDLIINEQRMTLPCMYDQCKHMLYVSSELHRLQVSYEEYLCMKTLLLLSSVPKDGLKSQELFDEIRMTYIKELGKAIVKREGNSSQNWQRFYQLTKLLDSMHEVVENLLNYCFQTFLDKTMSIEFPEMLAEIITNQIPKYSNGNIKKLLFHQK

Glucocorticoid receptor [2] = target: T1, Glucocorticoid receptor; assay: Transrepression activity of glucocorticoid receptor in human A549 cells assessed as inhibition of IL1beta-stimulated NFkappaB-dependent E-selectin transcription by luciferase reporter gene assay; format: cell-based
[3] = target: T2, Glucocorticoid receptor (Homo sapiens) (UniProt P04150); assay: Transactivation activity of glucocorticoid receptor ligand binding domain expressed in human NP-1 Hela cells co-expressing GAL4 DNA binding domain by luciferase reporter gene assay relative to Dexamethasone; format: cell-based
T2 sequence (whole entry): T1 sequence (P04150 whole entry)
Procedure, shortened: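 HeLa NP-1 cells stably carrying a GAL4 DBD–human GR LBD chimera with a GAL4 luciferase reporter. Agonist activity was read as increased luciferase activity.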

[4] = target: T2, Glucocorticoid receptor (Homo sapiens); assay: Transrepression activity of glucocorticoid receptor in human A549 cells assessed as inhibition of IL1beta-stimulated NFkappaB-dependent E-selectin transcription by luciferase reporter gene assay relative to Dexamethasone; format: cell-based
[5] = target: T2, Glucocorticoid receptor (Homo sapiens); assay: Transrepression activity of glucocorticoid receptor in human A549 cells expressing AP-1 assessed as inhibition of PMA-induced AP-1 activity by luciferase reporter gene assay relative to Dexamethasone; format: cell-based
Procedure, shortened: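 Human A549 lung epithelial cells stably transfected with a 5×AP-1 response element luciferase reporter. AP-1 was induced with PMA (15 ng/mL), and inhibition was read as decreased luciferase.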

Glucocorticoid receptor [6] = target: T1, Glucocorticoid receptor; assay: Transrepression activity of glucocorticoid receptor in human A549 cells expressing AP-1 assessed as inhibition of PMA-induced AP-1 activity by luciferase reporter gene assay; format: cell-based
Glucocorticoid receptor [7] = target: T1, Glucocorticoid receptor; assay: Displacement of GS-red from GRapha by fluorescence polarization assay
Glucocorticoid receptor [8] = target: T1, Glucocorticoid receptor; assay: Transactivation activity of glucocorticoid receptor ligand binding domain expressed in human NP-1 Hela cells co-expressing GAL4 DNA binding domain by luciferase reporter gene assay; format: cell-based
[9] = target: T2, Glucocorticoid receptor (Homo sapiens); assay: Transactivation activity at glucocorticoid receptor in human 13D3/Huh7 cells assessed as induction of tyrosine aminotransferase activity after 24 hrs relative to Dexamethasone; format: cell-based; settings: Huh-7
Procedure, shortened: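 Human 13D3/Huh7 hepatoma cells, 20 K/well, were incubated overnight at 37 °C/5% CO2. They were then treated overnight with compounds in assay medium containing 20 μM forskolin. The reaction was stopped with KOH and A340 read. Results are % activation, with EC50 derived.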

Androgen receptor = target: T3, Androgen receptor (Homo sapiens, UniProt P10275); assay: Binding affinity to androgen receptor by fluorescence polarization assay
T3 sequence (P10275 whole entry): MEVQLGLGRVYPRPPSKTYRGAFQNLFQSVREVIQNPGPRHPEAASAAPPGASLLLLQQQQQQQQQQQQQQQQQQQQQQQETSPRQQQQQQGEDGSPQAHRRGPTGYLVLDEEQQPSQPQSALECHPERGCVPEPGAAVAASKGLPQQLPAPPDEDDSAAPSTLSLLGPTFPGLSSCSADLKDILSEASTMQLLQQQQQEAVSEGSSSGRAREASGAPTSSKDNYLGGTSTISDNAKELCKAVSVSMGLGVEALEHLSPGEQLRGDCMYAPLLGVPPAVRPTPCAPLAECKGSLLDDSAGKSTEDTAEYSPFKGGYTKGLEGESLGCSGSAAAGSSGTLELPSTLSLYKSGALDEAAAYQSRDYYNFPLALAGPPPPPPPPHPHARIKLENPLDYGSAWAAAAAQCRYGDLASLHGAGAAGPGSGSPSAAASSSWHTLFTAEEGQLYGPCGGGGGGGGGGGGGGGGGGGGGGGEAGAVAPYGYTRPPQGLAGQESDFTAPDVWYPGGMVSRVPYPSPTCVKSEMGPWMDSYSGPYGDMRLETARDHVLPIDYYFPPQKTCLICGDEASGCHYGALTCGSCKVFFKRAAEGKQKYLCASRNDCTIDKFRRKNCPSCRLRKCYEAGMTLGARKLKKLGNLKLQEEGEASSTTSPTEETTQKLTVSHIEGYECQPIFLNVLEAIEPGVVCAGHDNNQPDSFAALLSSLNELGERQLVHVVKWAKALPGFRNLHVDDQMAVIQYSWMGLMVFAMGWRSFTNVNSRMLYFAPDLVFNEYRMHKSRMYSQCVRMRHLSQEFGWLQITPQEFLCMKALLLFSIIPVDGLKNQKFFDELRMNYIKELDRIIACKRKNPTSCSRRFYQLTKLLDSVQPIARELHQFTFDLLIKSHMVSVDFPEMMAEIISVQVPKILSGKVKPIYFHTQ
Procedure, shortened: (§1)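 Fluorescence polarization competition of test compound against a fluorescently labelled ligand for binding to full-length receptor or its ligand-binding domain.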

Progesterone receptor = target: T4, Progesterone receptor (Homo sapiens, UniProt P06401); assay: Binding affinity to progesterone receptor by fluorescence polarization assay; procedure, shortened: as §1
T4 sequence (P06401 whole entry): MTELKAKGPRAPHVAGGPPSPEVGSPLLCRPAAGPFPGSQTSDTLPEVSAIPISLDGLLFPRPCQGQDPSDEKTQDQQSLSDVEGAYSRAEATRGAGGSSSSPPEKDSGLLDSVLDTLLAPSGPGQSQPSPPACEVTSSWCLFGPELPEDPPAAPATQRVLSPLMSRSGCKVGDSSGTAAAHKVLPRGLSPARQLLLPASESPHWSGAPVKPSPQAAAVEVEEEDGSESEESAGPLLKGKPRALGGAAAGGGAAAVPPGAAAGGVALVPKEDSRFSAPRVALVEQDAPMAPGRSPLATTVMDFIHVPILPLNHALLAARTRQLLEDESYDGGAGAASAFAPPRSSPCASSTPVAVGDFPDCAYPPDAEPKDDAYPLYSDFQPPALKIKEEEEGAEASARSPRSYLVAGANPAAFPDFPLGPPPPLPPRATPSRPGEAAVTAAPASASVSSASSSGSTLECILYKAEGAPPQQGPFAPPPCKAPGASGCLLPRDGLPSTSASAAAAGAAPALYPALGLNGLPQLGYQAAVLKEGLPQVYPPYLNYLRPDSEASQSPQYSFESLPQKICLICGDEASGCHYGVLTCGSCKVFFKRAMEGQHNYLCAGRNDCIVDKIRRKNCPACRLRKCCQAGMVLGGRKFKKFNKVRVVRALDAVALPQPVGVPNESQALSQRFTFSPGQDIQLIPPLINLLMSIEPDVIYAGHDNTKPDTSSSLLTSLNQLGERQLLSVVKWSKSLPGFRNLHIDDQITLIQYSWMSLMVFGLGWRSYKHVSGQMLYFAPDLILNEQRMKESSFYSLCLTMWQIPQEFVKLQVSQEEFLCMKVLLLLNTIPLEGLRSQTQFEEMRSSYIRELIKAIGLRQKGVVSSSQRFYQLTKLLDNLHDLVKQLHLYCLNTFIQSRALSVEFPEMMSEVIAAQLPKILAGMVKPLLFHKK

Row | EC50 (Glucocorticoid receptor [1]) | EC50 (Glucocorticoid receptor [2]) | Efficacy [3] | Efficacy [4] | Efficacy [5] | EC50 (Glucocorticoid receptor [6]) | Ki (Glucocorticoid receptor [7]) | EC50 (Glucocorticoid receptor [8]) | Efficacy [9] | Ki (Androgen receptor) | Ki (Progesterone receptor) | Structure (SMILES)
1 | 2580 nM | 125 nM | 14% | 50% | 63% | 61.4 nM | 2.5 nM | 863 nM | 20% |  |  | CC(C)(C(=O)Nc1nccs1)C(c1ccccc1)c1ccc(O)cc1 (racemic)
2 | 197 nM | 37.7 nM | 39% | 63% | 77% | 51.1 nM | 0.6 nM | 216 nM | 41% |  |  | CC(C)(C(=O)Nc1nccs1)C(c1ccccc1)c1ccc(O)c(F)c1 (racemic)
3 |  | > 5000 nM |  |  |  | > 5000 nM | 58.7 nM | > 10000 nM |  |  |  | CC(C)(C(=O)Nc1nncs1)[C@@H]1c2ccccc2Oc2cc(O)ccc21
4 | 2320 nM | > 5000 nM |  | 16% |  | > 10000 nM | 7.3 nM | > 10000 nM |  |  |  | CC(=O)c1cc([C@H](c2ccccc2)C(C)(C)C(=O)Nc2nccs2)ccc1O
5 |  | > 5000 nM |  |  |  | > 5000 nM | 6 nM | > 10000 nM |  |  |  | CC(C)(C(=O)Nc1nncs1)C1c2ccccc2Oc2ccccc21
6 | > 5000 nM | > 5000 nM |  | 12% | 16% | > 10000 nM | 4.6 nM | > 10000 nM |  |  |  | CC(C)(C(=O)Nc1nccs1)[C@H](c1ccccc1)c1ccc(O)c(F)c1
7 | > 5000 nM | 206 nM |  | 48% | 74% | 506 nM | 0.9 nM | > 10000 nM | 16% | > 3000 nM | 144 nM | CC(C)(C(=O)Nc1nccs1)[C@@H](c1ccccc1)c1ccc(O)c(C#N)c1
8 | 46.5 nM | 6.2 nM | 54% | 75% | 87% | 12.7 nM | 0.4 nM | 67.2 nM | 57% |  |  | CC(C)(C(=O)Nc1nncs1)[C@@H](c1ccccc1)c1ccc(O)c(Br)c1
9 |  |  |  |  |  |  |  |  |  | > 4000 nM | 140 nM | Cc1cc([C@H](c2ccccc2)C(C)(C)C(=O)Nc2nncs2)ccc1O
10 | > 10000 nM |  |  |  |  | > 10000 nM |  | > 10000 nM |  |  |  | CC(C)(C(=O)Nc1nccs1)[C@H](c1ccccc1)c1ccc(O)cc1

Source: ChEMBL document CHEMBL1799968, “Dimethyl-diphenyl-propanamide derivatives as nonsteroidal dissociated glucocorticoid receptor agonists” (J Med Chem, 2010)
